Source: PubChem
bIAP inhibitor = blocks bovine intestinal alkaline phosphatase activity; purified bovine IAP, CDP-star luminescence, 30 min; inhibition, % at 20 µM; 190,000 tested, under 10 active;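 active means over 50% inhibition of intestinal alkaline phosphatase at 20 µM in the single-dose screen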
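System: purified bovine intestinal alkaline phosphatase (IAP) enzyme; Input: IAP diluted 1/65,000,000 in the well; Measured by: CDP-star luminescence signal; Compound dosing: 20 µM single dose; Incubation: 30 min reaction at room temperature.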
bIAP activator = increases bovine intestinal alkaline phosphatase activity. purified bovine IAP, CDP-star luminescence, 30 min; active compounds read high; fold of DMSO-control signal, blank-subtracted. activation factor at 20 µM. 0.17% of 200,000 active;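 active means activation factor of 2 or more at 20 µM, a signal rise over negative controls twice the positive control's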
mIAP inh = mouse IAP inhibition. purified mouse IAP, CDP-Star luminescence, 30 min. 0.2% of 330,000 active. inhibition, % at 10 µM;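 active means inhibition of at least 40% at 10 µM in the primary screen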;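 further: plate controls were DMSO with enzyme for no effect and no enzyme wells for full effect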
mIAP act = increases mouse intestinal alkaline phosphatase activity; muIAP, CDP-Star luminescence, 30 min; active compounds read high; 1 = vehicle-only enzyme signal, 0 = enzyme-free wells; 0.24% of 330,000 active; activation factor at 10 µM; AID 2805;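 active means activation factor of at least 2 at 20 µM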
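System: Mouse IAP enzyme | Also added: CDP-Star substrate | Dosing: Compounds dispensed in DMSO | Schedule: 30 min enzyme-substrate-compound incubation at room temperature | Technique: Chemiluminescence readout | Control set: DMSO-only wells and no-enzyme negative control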
hIAP act = increases human intestinal alkaline phosphatase activity | purified human IAP, CDP-Star luminescence, 30 min; active compounds read high; 1 = vehicle-only enzyme, 0 = enzyme-free background | activation factor at 10 µM | 0.16% of 330,000 active | AID 2524;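 active means activation factor of the enzyme at least 2-fold when tested at 20 µM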
Target sequence (P09923 whole entry, looked up): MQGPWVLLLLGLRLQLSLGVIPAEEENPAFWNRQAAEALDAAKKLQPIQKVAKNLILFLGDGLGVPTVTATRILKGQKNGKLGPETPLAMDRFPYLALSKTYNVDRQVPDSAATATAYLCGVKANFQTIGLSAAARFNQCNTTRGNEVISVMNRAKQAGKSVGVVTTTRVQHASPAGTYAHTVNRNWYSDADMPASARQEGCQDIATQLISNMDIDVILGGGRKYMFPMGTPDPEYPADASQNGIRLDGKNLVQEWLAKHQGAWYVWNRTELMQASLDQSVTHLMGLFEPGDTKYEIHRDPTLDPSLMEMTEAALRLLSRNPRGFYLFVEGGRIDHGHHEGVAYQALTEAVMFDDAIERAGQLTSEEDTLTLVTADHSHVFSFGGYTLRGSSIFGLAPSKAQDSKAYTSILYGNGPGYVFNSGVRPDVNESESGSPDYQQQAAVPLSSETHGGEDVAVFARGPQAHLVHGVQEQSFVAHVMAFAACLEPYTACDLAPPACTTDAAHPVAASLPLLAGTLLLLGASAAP
hIAP block = human IAP inhibition. P09923. purified IAP, CDP-Star luminescence, 30 min. inhibition, % at 10 µM. 0.12% of 330,000 active. AID 2544;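 active means inhibition reaching a set limit with compound at 10 µM in the primary screen, cut at about 35% in these data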;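 further: plate controls were DMSO wells with enzyme for no effect and no-enzyme buffer wells for full effect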
mIAP inh confirm = mouse IAP inhibition confirmation; shares compounds with mIAP inh; purified mouse IAP, CDP-Star luminescence, 30 min; inhibition, % at 10 µM; 4.7% of 11,000 active; AID 434971;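 active means inhibition of at least 40% at 10 µM in either of the two replicates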;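 further: plate controls were DMSO wells with enzyme for no effect and buffer wells lacking enzyme for full effect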
The depositor's hits bear a star; i = inactive; . = not tested or not shown. In the library only some 0.79% were active in any assay of this set; here they are far more common.

SMILES	bIAP inhibitor	bIAP activator	mIAP inh	mIAP act	hIAP act	hIAP block	mIAP inh confirm
COc1ccc(NC(=O)NC[C@@H]2CC[C@@H](Cc3ccc(-c4ccccc4)cc3)O2)cc1	.	.	-171	2.7*	.	.	-182
O=C(NN=Cc1ccc(F)cc1)c1ccccc1NS(=O)(=O)c1cccs1	.	.	0	1	1.1	-6	.
Cc1ccc2[nH]c3c(NCc4ccccc4)ncnc3c2c1	.	.	-204	3*	1.5	-51	-149
Cc1ccc(S(=O)(=O)N2CCN(C(=O)CNC(=O)c3ccc(Br)o3)CC2)cc1	.	.	3	0.97	1.3	-27	.
Cc1cc(Cn2nc(-c3ccccc3)cc2C(=O)NCc2cccc(Br)c2)on1	.	.	-299	4*	1.1	-10	-230
CCOC(=O)/C(N=Nc1sc(C(=O)OCC)c(C)c1C(=O)OCC)=C(\C)O	19	0.8	12	0.88	0.83	16	.
CCCn1c(N)c(C(c2ccc(C(=O)OC)cc2)N2CCN(c3ccccc3)CC2)c(=O)[nH]c1=O (configuration not stated)	-45	1.4	-18	1.2	1	-1	.
CC1(C(=O)NNC(=O)c2ccc(=O)oc2)CC1Br (configuration not stated)	.	.	77*	0.23	1	-2	71*
O=C(NC1CCCC1)C(c1ccc(F)cc1)N(Cc1ccc(F)cc1)C(=O)c1ccn[nH]1 (configuration not stated)	-142	2.4*	-120	2.2*	1.8	-76	-105
Cc1cc(Cn2nc(-c3ccccc3)cc2C(=O)NCc2cccc(C(F)(F)F)c2)on1	.	.	-228	3.3*	0.95	5	-125
CC(Cc1ccc(O)c(O)c1)C(C)Cc1ccc(O)c(O)c1 (configuration not stated)	.	.	58*	0.42	1.1	-14	51*
O=C(Cn1c(-c2ccccc2Cl)nc2ccccc21)Nc1cccc(Cl)c1	-12	1.1	-183	2.8*	0.95	5	-151
Cc1ccc(S(=O)(=O)CCC(O)c2ccc(Cl)cc2)cc1 (configuration not stated)	.	.	8	0.93	0.96	4	.
Cn1c(=O)[nH]c(=O)c2c1nc(N1CCCCCC1)n2CCSc1nc2ccccc2o1	5	0.9	-11	1.1	1	0	.
CSc1ccccc1-c1nc(-c2ccncc2)no1	.	.	6	0.94	0.95	5	.
Cc1ccc(C)c(S(=O)(=O)Nc2ccc(O)c(Sc3ncn[nH]3)c2)c1	.	.	75*	0.25	1.2	-17	82*
O=C(Nc1ccc([N+](=O)[O-])cc1Cl)c1cc(Cl)ccc1O	.	.	2	0.97	1	0	.
O=C1/C(=C/c2ccco2)SC(=S)N1CCC(=O)N1CCCCC1CCO (configuration not stated)	.	.	47*	0.53	0.78	22	57*
Cc1ccsc1/C=C/C1=Cc2c(sc(NC(=O)CSc3n[nH]c(N)n3)c2C#N)C(C)(C)C1	17	0.8	45*	0.55	0.87	13	64*
CCOC(=O)C1=C(C)N=c2s/c(=C/c3cccc([N+](=O)[O-])c3O)c(=O)n2C1c1ccc(OC)cc1OC (configuration not stated)	.	.	43*	0.57	1	-4	44*
Cc1ccc(CNC(=O)C2(NC(=O)Nc3ccc(C)cc3)CCCCC2)cc1	-7	1.1	i	6.6*	0.96	4	-198
COc1ccc(NC(=O)Nc2ccc(F)c(Cl)c2)cc1	3	1	-89	1.9	0.91	9	.
CC(/C=N/NC(=O)c1n[nH]c2c1CCC2)=C\c1ccccc1	2	1	2	0.98	1.5	-52	.
Cc1ccc(NC(=S)NCc2ccccc2)cc1S(=O)(=O)N1CCCCC1	-38	1.4	-481	5.8*	1.6	-58	-187
CC12CCC(=O)N1C(C(=O)OCC(=O)Nc1cc(S(=O)(=O)N3CCCCC3)ccc1Cl)CS2 (configuration not stated)	14	0.9	1	0.99	1.1	-10	.
Nc1nnc(-c2ccco2)s1	-6	1.1	60*	0.4	0.8	20	66*
